Test results taken from ChEMBL document CHEMBL2331294, “Anti-inflammatory diterpenoids from Croton tonkinensis” (J Nat Prod, 2013).

What was measured:
[1] = Antiinflammatory activity in FMLP/CB activated human neutrophils assessed as inhibition of superoxide generation by ferricytochrome c reduction based spectrophotometry; format: functional, cell-based, Neutrophil
Procedure, shortened: (§1)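 Human donor neutrophils (6 × 10^5 cells/mL) with 0.5 mg/mL ferricytochrome c and 1 mM Ca2+, equilibrated 37 °C 2 min, then drug or 0.1% DMSO vehicle 5 min. Activated with 100 nM FMLP after 1 μg/mL cytochalasin B preincubation, 3 min. A550 followed continuously with stirring. Superoxide from SOD (100 U/mL)-inhibitable difference, ε = 21.1/mM/10 mm; n = 3−4.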

[2] = Antiinflammatory activity in FMLP/CB activated human neutrophils assessed as inhibition of elastase release; format: functional, cell-based, Neutrophil
Procedure, shortened: (§2)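 Neutrophils from healthy donor blood (dextran sedimentation, Ficoll 1.077 g/mL, hypotonic lysis), held in Ca2+-free HBSS pH 7.4 at 4 °C. Cells (6 × 10^5/mL) with MeO-Suc-Ala-Ala-Pro-Val-p-nitroanilide 100 μM, equilibrated 37 °C 2 min, drug or 0.1% DMSO 5 min, then 100 nM FMLP plus 0.5 μg/mL cytochalasin B. A405 monitored continuously; expressed relative to drug-free activated control; n = 3−4.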

[3] = Antiinflammatory activity in FMLP/CB activated human neutrophils assessed as inhibition of elastase release at 10 uM; format: functional; details: Neutrophil; procedure, shortened: as §2
[4] = Antiinflammatory activity in FMLP/CB activated human neutrophils assessed as inhibition of superoxide generation at 10 uM by ferricytochrome c reduction based spectrophotometry; format: functional; details: Neutrophil; procedure, shortened: as §1
[5] = Homo sapiens, Neutrophil, read-out: IC50

| SMILES | IC50 [1, 5] [µM] | IC50 [2, 5] [µM] | inhibition at 10 µM [3] [%] | other results |
| --- | --- | --- | --- | --- |
| C=C1C(=O)[C@]23C[C@@H]1CC[C@H]2[C@]1(C)CCCC(C)(C)[C@H]1C[C@@H]3O | 1.74 | 2.23 |  |  |
| CC(=O)OC[C@@]1(C)CCC[C@]2(C)[C@@H]1C[C@H](O)[C@@]13C[C@@H](CC[C@@H]21)[C@H](C)C3=O |  |  | -0.19 | inhibition at 10 µM [4]: 40.4% |
| C=C1C(=O)[C@@]23CC[C@@H]4C(C)(C)CCC[C@@]4(C)[C@@H]2CC[C@H]1[C@H]3O |  |  | 3.64 | inhibition at 10 µM [4]: 33.6% |
| CC(=O)O[C@H]1C[C@@H]2C[C@]3(C=C2C=O)CC[C@H]2[C@@](C)(CCC[C@]2(C)C(=O)O)[C@H]13 [CROTONKININ C] | 4.96 |  | 41.8 |  |
| C=C1C(=O)[C@@]23[C@H](O)C[C@@H]4C(C)(C)CC[C@@H](OC(C)=O)[C@@]4(C)[C@@H]2CC[C@@H]1[C@H]3O | 1.94 | 2.48 |  |  |
| C=C1C[C@]23C[C@@H]1CC[C@H]2[C@]1(C)CCC[C@](C)(COC(C)=O)[C@H]1C[C@H]3O |  |  |  | IC50 ([1]; neutrophil): ND(Insoluble); IC50 ([2]; neutrophil): ND(Insoluble) |
| COCC1C(=O)[C@]23C[C@H]1CC[C@H]2[C@]1(C)CCC[C@](C)(COC(C)=O)[C@H]1C[C@H]3O (stereo partly specified) [CROTONKININ G] | 4.29 |  | 11.1 |  |
| CC(=O)OC[C@@]1(C)CCC[C@]2(C)[C@@H]1CC[C@@]13C[C@@H](C[C@H](O)[C@H]12)C(C)(O)C3 (stereo partly specified) [CROTONKININ H] |  |  | 23.3 | inhibition at 10 µM [4]: -10.9% |
| C=C1C(=O)[C@@]23CC[C@@H]4[C@@](C)(COC(C)=O)CCC[C@@]4(C)[C@@H]2CC[C@@H]1C3 | 0.13 | 0.24 |  |  |
| C=C1C(=O)[C@@]23[C@H](O)C[C@@H]4C(C)(C)CCC[C@@]4(C)[C@@H]2CC[C@@H]1[C@H]3O | 1.96 | 3.22 |  |  |
| C=C1C(=O)[C@]23C[C@@H]1CC[C@H]2[C@]1(C)CCC[C@](C)(CO)[C@H]1C[C@@H]3O | 3.95 |  | 45.8 |  |
| CC(=O)OC[C@@]1(C)CCC[C@]2(C)[C@@H]1CC[C@]13CC(=O)[C@H](C[C@H](OC(C)=O)[C@H]12)C3 [CROTONKININ J] | 4.76 |  | 48.8 |  |
| c1ccc2c(c1)[I+]c1ccccc1-2 [DIPHENYLENEIODONIUM] | 0.93 |  |  |  |
| C=C1C(=O)[C@@]23[C@@H]4CC5=C(C(=O)CC5(C)C)[C@@](C)(O4)[C@@H]2CC[C@@H]1[C@H]3O [CROTONKINENSIN A] | 2.06 | 1.63 |  |  |
| C=C1C(=O)[C@]23C[C@H]1CC[C@H]2[C@]1(C)CCC[C@](C)(COC(C)=O)[C@H]1C[C@H]3OC(C)=O [CROTONKININ F] | 2.88 | 4.44 |  |  |
| C=C1C(=O)[C@@]23[C@H](O)C[C@@H]4C(C)(C)CCC[C@@]4(C)[C@@H]2CC[C@H]1[C@H]3OC(C)=O | 1.12 | 2.36 |  |  |
| C=C1C(=O)[C@@]23CC[C@@H]4[C@@](C)(COC(C)=O)CCC[C@@]4(C)[C@@H]2[C@@H](OC(C)=O)C[C@@H]1C3 [CROTONKININ E] | 3.11 | 4.66 |  |  |
| C=C1C(=O)[C@]23C[C@H]1CC[C@H]2[C@]1(C)CCC[C@](C)(COC(C)=O)[C@H]1C[C@H]3O | 1.55 | 2.64 |  |  |
| C=C1C(=O)[C@@]23[C@H](O)C[C@@H]4[C@@](C)(COC(C)=O)CCC[C@@]4(C)[C@@H]2CC[C@@H]1[C@H]3O |  |  | 20.1 | inhibition at 10 µM [4]: 19% |
| C=C1C[C@]23C(=O)C[C@H]4C(C)(C)CCC[C@]4(C)[C@H]2CC[C@H]1[C@@H]3O [CROTONKININ A] |  |  | -9.32 | inhibition at 10 µM [4]: 1.65% |
| C=C1C(=O)[C@@]23CC[C@@H]4[C@@](C)(CO)CCC[C@@]4(C)[C@@H]2CC[C@@H]1C3 |  |  | 18 | inhibition at 10 µM [4]: 29.9% |
| C=C1C[C@@]23CC[C@H]4[C@@](C)(CCC[C@]4(C)C(=O)O)[C@@H]2[C@H](OC(C)=O)C[C@H]1C3 | 4.12 | 2.58 |  |  |
| C=C1C(=O)[C@@]23CC[C@H]4[C@@](C)(CCC[C@]4(C)C(=O)O)[C@@H]2CC[C@H]1C3 | 3.27 | 5.56 |  |  |
| CC(=O)O[C@@H]1C[C@@H]2C[C@@]3(C=C2C=O)CC[C@H]2[C@](C)(CO)CCC[C@]2(C)[C@@H]13 [CROTONKININ B] | 3.2 | 4.38 |  |  |
| C=C1C(=O)[C@]23C[C@@H]1C[C@@H](OC(C)=O)[C@H]2[C@]1(C)CCC[C@](C)(COC(C)=O)[C@H]1C[C@@H]3O | 1.33 | 1.65 |  |  |
| CC(=O)OC[C@@]1(C)CCC[C@]2(C)[C@@H]1CC[C@]13C=C(C(=O)O)[C@H](C[C@H](OC(C)=O)[C@H]12)C3 [CROTONKININ D] | 2.93 |  | 20.3 |  |
